Measurements as given in ChEMBL document CHEMBL1141179 (J Med Chem, 2005).

Legend:
Rattus norvegicus [1] = species: Rattus norvegicus; assay: Relative potency of compound to inhibit growth hormone secretion in rat anterior pituitary cells; format: functional, Pituitary gland cell
Rattus norvegicus [2] = species: Rattus norvegicus; assay: Relative potency of compound to inhibit insulin secretion […]; format: functional
Rattus norvegicus [3] = species: Rattus norvegicus; assay: Relative potency of compound to inhibit glucagon secretion […]; format: functional
[4] = target: Somatostatin receptor type 3 (Homo sapiens, UniProt P32745); assay: Inhibition of 125I-[Leu8,D-Trp22,Tyr25]SRIF-28 binding to human somatostatin receptor type 3
Sequence of Somatostatin receptor type 3 (P32745 whole entry): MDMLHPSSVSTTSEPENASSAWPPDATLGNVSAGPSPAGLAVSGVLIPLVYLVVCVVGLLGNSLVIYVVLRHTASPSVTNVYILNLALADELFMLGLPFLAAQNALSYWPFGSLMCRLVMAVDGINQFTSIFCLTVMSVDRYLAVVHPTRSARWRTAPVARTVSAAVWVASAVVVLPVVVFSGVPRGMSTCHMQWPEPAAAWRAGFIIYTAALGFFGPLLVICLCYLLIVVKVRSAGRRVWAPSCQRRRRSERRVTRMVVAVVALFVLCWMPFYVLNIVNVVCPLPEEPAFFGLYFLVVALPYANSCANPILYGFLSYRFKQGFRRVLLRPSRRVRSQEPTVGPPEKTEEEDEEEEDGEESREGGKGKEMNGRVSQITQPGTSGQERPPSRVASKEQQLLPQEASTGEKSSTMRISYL
How it was run: (§1)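 Human sst2 or sst3 receptor stably expressed in CCL39 cells. 20 µm cryostat sections of cell membrane pellets were used for autoradiographic binding. IC50 (nM) came from competitive displacement. Values are mean ± SEM when N ≥ 3; otherwise mean with single values.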

[5] = target: Somatostatin receptor type 4 (Homo sapiens, UniProt P31391); assay: Inhibition of 125I-[Leu8,D-Trp22,Tyr25]SRIF-28 binding to human somatostatin receptor type 4
Sequence of Somatostatin receptor type 4 (P31391 whole entry): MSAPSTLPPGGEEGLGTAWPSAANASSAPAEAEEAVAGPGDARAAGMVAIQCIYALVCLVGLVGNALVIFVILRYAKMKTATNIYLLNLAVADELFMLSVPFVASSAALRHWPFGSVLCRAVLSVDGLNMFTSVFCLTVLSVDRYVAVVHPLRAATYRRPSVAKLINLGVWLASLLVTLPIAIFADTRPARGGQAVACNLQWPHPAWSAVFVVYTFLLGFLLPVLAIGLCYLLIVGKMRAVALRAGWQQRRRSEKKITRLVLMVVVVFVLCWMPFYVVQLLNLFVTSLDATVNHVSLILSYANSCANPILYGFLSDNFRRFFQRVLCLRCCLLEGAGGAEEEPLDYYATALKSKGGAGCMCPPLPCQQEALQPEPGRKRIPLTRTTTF

[6] = target: Somatostatin receptor type 1 (Homo sapiens, UniProt P30872); assay: Inhibition of 125I-[Leu8,D-Trp22,Tyr25]SRIF-28 binding to human somatostatin receptor type 1
Sequence of Somatostatin receptor type 1 (P30872 whole entry): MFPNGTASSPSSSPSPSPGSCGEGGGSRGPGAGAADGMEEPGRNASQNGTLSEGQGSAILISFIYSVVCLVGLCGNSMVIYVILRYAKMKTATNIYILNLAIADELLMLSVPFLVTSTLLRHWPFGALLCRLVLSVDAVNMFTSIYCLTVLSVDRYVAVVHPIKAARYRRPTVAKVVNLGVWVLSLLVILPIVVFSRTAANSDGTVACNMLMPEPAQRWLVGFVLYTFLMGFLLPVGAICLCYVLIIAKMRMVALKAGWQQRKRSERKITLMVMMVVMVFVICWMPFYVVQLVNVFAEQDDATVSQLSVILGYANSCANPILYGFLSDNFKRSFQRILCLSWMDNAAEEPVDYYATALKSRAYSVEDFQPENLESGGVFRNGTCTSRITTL
How it was run: (§2)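 Human sst1 or sst5 receptor stably expressed in CHO-K1 cells. 20 µm cryostat sections of cell membrane pellets were used for receptor autoradiography. IC50 (nM) came from competitive radioligand displacement. Values are mean ± SEM when N ≥ 3; otherwise mean with single values.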

[7] = target: Somatostatin receptor type 2 (Homo sapiens, UniProt P30874); assay: Inhibition of 125I-[Leu8,D-Trp22,Tyr25]SRIF-28 binding to human somatostatin receptor type 2; how it was run: as §1
Sequence of Somatostatin receptor type 2 (P30874 whole entry): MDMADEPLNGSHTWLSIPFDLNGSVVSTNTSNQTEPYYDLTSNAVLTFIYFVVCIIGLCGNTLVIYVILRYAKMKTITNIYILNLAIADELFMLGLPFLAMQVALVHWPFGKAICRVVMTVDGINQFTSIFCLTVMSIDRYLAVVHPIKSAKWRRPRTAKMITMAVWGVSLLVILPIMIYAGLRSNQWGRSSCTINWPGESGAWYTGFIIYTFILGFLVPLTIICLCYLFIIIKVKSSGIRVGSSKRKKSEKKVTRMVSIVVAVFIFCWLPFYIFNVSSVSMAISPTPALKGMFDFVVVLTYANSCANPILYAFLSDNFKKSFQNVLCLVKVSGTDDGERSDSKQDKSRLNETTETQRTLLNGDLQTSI

[8] = target: Somatostatin receptor type 5 (Homo sapiens, UniProt P35346); assay: Inhibition of 125I-[Leu8,D-Trp22,Tyr25]SRIF-28 binding to human somatostatin receptor type 5; how it was run: as §2
Sequence of Somatostatin receptor type 5 (P35346 whole entry): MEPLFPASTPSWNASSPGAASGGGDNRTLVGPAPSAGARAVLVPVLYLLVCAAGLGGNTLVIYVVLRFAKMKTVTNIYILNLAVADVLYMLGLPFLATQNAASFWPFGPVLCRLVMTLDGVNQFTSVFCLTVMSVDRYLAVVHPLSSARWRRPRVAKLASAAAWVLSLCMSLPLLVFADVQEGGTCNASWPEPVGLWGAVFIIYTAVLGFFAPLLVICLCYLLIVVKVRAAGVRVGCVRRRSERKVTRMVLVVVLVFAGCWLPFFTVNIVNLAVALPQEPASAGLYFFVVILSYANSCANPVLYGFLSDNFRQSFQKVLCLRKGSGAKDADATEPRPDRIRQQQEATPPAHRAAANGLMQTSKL

| SMILES | Relative potency (Rattus norvegicus [1]) | Relative potency (Rattus norvegicus [2]) | Relative potency (Rattus norvegicus [3]) | IC50 [4] [nM] | IC50 [5] [nM] | IC50 [6] [nM] | IC50 [7] [nM] | IC50 [8] [nM] |
| --- | --- | --- | --- | --- | --- | --- | --- | --- |
| C[C@@H](O)[C@@H]1NC(=O)[C@H](CCCCN)NC(=O)[C@@H](Cc2c[nH]c3ccccc23)NC(=O)[C@H](Cc2ccccc2)NC(=O)[C@H](Cc2ccccc2)NC(=O)[C@@H](N)CSSC[C@@H](C(=O)O)NC1=O [listing 1 of 2 here] | 0.07 | <1 | <1 | – | – | – | – | – |
| NCCCC[C@@H]1NC(=O)[C@@H](Cc2c[nH]c3ccccc23)NC(=O)[C@H](Cc2ccccc2)NC(=O)[C@H](Cc2ccccc2)NC(=O)[C@@H](N)CSSC[C@@H](C(=O)O)NC(=O)[C@H](Cc2ccccc2)NC1=O [listing 1 of 2 here] | <0.01 | <1 | <1 | – | – | – | – | – |
| C[C@@H](O)[C@@H]1NC(=O)[C@H](CCCCN)NC(=O)[C@@H](Cc2c[nH]c3ccccc23)NC(=O)[C@H](Cc2ccccc2)NC(=O)[C@H](Cc2ccccc2)NC(=O)[C@H](CCCCN)NC(=O)[C@@H](N)CSSC[C@@H](C(=O)O)NC(=O)[C@H](Cc2ccccc2)NC1=O [listing 1 of 2 here] | 15 | 310 | 115 | – | – | – | – | – |
| C[C@@H](O)[C@@H]1NC(=O)[C@H](CCCCN)NC(=O)[C@@H](Cc2c[nH]c3ccccc23)NC(=O)[C@H](Cc2ccccc2)NC(=O)[C@H](Cc2ccccc2)NC(=O)[C@H](CC(N)=O)NC(=O)[C@@H](N)CSSC[C@@H](C(=O)O)NC(=O)[C@H](Cc2ccccc2)NC1=O [listing 1 of 2 here] | <1 | 72 | <1 | – | – | – | – | – |
| CC(C)NCc1ccc(C[C@@H]2NC(=O)[C@@H](Cc3c[nH]c4ccccc34)NC(=O)[C@H](Cc3ccccc3)NC(=O)[C@@H]3CCC(=O)NCC[C@H](NC(=O)[C@H](Cc4ccccc4)NC(=O)[C@H]([C@@H](C)O)NC2=O)C(=O)N[C@@H](CO)C(=O)N[C@H](C(=O)O)CSSC[C@H](NC(=O)[C@@H](N)Cc2ccc(O)cc2)C(=O)N[C@@H](CCCCN)C(=O)N3)cc1 | – | – | – | > 1000 | > 1000 | 104 | > 1000 | > 1000 |
| C[C@@H](O)[C@@H]1NC(=O)[C@H](CCCCN)NC(=O)[C@@H](Cc2c[nH]c3ccccc23)NC(=O)[C@H](Cc2ccccc2)NC(=O)[C@H](Cc2ccccc2)NC(=O)[C@H](CCCCN)NC(=O)[C@@H](N)CSSC[C@@H](C(=O)O)NC(=O)[C@H](Cc2ccccc2)NC1=O [listing 2 of 2 here] | – | – | – | 39 | 0.6 | 5.3 | 15 | 13 |
| C[C@@H](O)[C@@H]1NC(=O)[C@H](CCCCN)NC(=O)[C@@H](Cc2c[nH]c3ccccc23)NC(=O)[C@H](Cc2ccccc2)NC(=O)[C@H](Cc2ccccc2)NC(=O)[C@@H](N)CSSC[C@@H](C(=O)O)NC1=O [listing 2 of 2 here] | – | – | – | > 1000 | > 1000 | > 1000 | 598 | > 1000 |
| CC(C)NCc1ccc(C[C@H]2C(=O)N[C@@H]([C@@H](C)O)C(=O)N[C@@H](Cc3ccc(O)c(I)c3)C(=O)N[C@H]3CCCCCCNC(=O)CC[C@H](NC(=O)[C@H](Cc4ccccc4)NC(=O)[C@H](CCCCN)NC(=O)[C@@H](N)CSSC[C@@H](C(=O)O)NC(=O)[C@H](CO)NC3=O)C(=O)N[C@H](Cc3c[nH]c4ccccc34)C(=O)N2C)cc1 | – | – | – | > 1000 | 611 | 46 | > 1000 | > 1000 |
| CC(C)NCc1ccc(C[C@@H]2NC(=O)[C@@H](Cc3c[nH]c4ccccc34)NC(=O)[C@@H]3CCC(=O)NCCCC[C@H](NC(=O)[C@H](Cc4ccccc4)NC(=O)[C@H]([C@@H](C)O)NC2=O)C(=O)N[C@@H](CO)C(=O)N[C@H](C(=O)O)CSSC[C@H](NC(=O)[C@@H](N)Cc2ccc(O)c(I)c2)C(=O)N[C@@H](CCCCN)C(=O)N[C@@H](Cc2ccccc2)C(=O)N3)cc1 | – | – | – | > 1000 | > 1000 | 89 | > 1000 | > 1000 |
| C[C@@H](O)[C@@H]1NC(=O)[C@H](Cc2ccccc2)NC(=O)[C@H]([C@@H](C)O)NC(=O)[C@H](CCCCN)NC(=O)[C@@H](Cc2c[nH]c3ccccc23)NC(=O)[C@H](Cc2ccccc2)NC(=O)[C@H](Cc2ccccc2)NC(=O)[C@@H](N)CSSC[C@@H](C(=O)O)NC(=O)[C@H](CO)NC1=O | 110 | 700 | <1 | – | – | – | – | – |
| CC(C)NCc1ccc(C[C@@H]2NC(=O)[C@@H](Cc3c[nH]c4ccccc34)NC(=O)[C@@H]3CCC(=O)NCCCC[C@H](NC(=O)[C@H]([C@@H](C)O)NC2=O)C(=O)N[C@@H]([C@@H](C)O)C(=O)N[C@@H](CO)C(=O)N[C@H](C(=O)O)CSSC[C@H](NC(=O)[C@@H](N)Cc2ccc(O)cc2)C(=O)N[C@@H](CCCCN)C(=O)N[C@@H](Cc2ccccc2)C(=O)N3)cc1 | – | – | – | > 1000 | > 1000 | > 1000 | > 1000 | > 1000 |
| CC(C)NCc1ccc(C[C@@H]2NC(=O)[C@@H](Cc3c[nH]c4ccccc34)NC(=O)[C@@H]3CCC(=O)NCCCC(=O)NCC[C@H](NC(=O)[C@H](Cc4ccccc4)NC(=O)[C@H]([C@@H](C)O)NC2=O)C(=O)N[C@@H](CO)C(=O)N[C@H](C(=O)O)CSSC[C@H](NC(=O)[C@@H](N)Cc2ccc(O)cc2)C(=O)N[C@@H](CCCCN)C(=O)N[C@@H](Cc2ccccc2)C(=O)N3)cc1 | – | – | – | > 1000 | > 1000 | 61 | > 1000 | > 1000 |
| C[C@@H](O)[C@@H]1NC(=O)[C@H](CCCCN)NC(=O)[C@@H](Cc2c[nH]c3ccccc23)NC(=O)[C@H](Cc2ccccc2)NC(=O)[C@@H](N)CSSC[C@@H](C(=O)O)NC(=O)[C@H](Cc2ccccc2)NC1=O | – | – | – | > 1000 | 229 | > 1000 | 531 | > 1000 |
| CC(C)NCc1ccc(C[C@@H]2NC(=O)[C@@H](Cc3c[nH]c4ccccc34)NC(=O)[C@H](Cc3ccccc3)NC(=O)[C@H]3CCC(=O)NCC[C@@H](NC(=O)[C@H]([C@@H](C)O)NC2=O)C(=O)N[C@@H]([C@@H](C)O)C(=O)N[C@@H](CO)C(=O)N[C@H](C(=O)O)CSSC[C@H](NC(=O)[C@@H](N)Cc2ccc(O)cc2)C(=O)N[C@@H](CCCCN)C(=O)N3)cc1 | – | – | – | > 1000 | > 1000 | > 1000 | > 1000 | > 1000 |
| C[C@@H](O)[C@@H]1NC(=O)[C@H](Cc2ccccc2)NC(=O)[C@H]([C@@H](C)O)NC(=O)[C@H](CCCCN)NC(=O)[C@@H](Cc2c[nH]c3ccccc23)NC(=O)[C@H](Cc2ccccc2)NC(=O)[C@H](Cc2ccccc2)NC(=O)[C@H](CC(N)=O)NC(=O)[C@@H](N)CSSC[C@@H](C(=O)O)NC1=O | 8 | 75 | – | – | – | – | – | – |
| C[C@@H](O)[C@@H]1NC(=O)[C@H](CCCCN)NC(=O)[C@@H](Cc2c[nH]c3ccccc23)NC(=O)[C@H](Cc2ccccc2)NC(=O)[C@H](Cc2ccccc2)NC(=O)[C@H](CC(N)=O)NC(=O)[C@@H](N)CSSC[C@@H](C(=O)O)NC(=O)[C@H](Cc2ccccc2)NC1=O [listing 2 of 2 here] | – | – | – | 189 | 1.2 | 59 | 95 | 31 |
| CC(C)NCc1ccc(C[C@@H]2NC(=O)[C@@H](Cc3c[nH]c4ccccc34)NC(=O)[C@@H](NC(=O)[C@@H](N)Cc3ccccc3)CCC(=O)NCCCC[C@@H](C(=O)N[C@@H](CO)C(=O)O)NC(=O)[C@H](Cc3ccccc3)NC(=O)[C@H]([C@@H](C)O)NC2=O)cc1 | – | – | – | > 1000 | > 1000 | > 1000 | > 1000 | > 1000 |
| NCCCC[C@@H]1NC(=O)[C@@H](Cc2c[nH]c3ccccc23)NC(=O)[C@H](Cc2ccccc2)NC(=O)[C@H](Cc2ccccc2)NC(=O)[C@@H](N)CSSC[C@@H](C(=O)O)NC(=O)[C@H](Cc2ccccc2)NC1=O [listing 2 of 2 here] | – | – | – | 905 | 786 | > 1000 | > 1000 | > 1000 |
| CC(C)NCc1ccc(C[C@H]2C(=O)N[C@@H]([C@@H](C)O)C(=O)N[C@@H](Cc3ccc(O)c(I)c3)C(=O)N[C@H]3CCCCNC(=O)CC[C@H](NC(=O)[C@H](Cc4ccccc4)NC(=O)[C@H](CCCCN)NC(=O)[C@@H](N)CSSC[C@@H](C(=O)O)NC(=O)[C@H](CO)NC3=O)C(=O)N[C@H](Cc3c[nH]c4ccccc34)C(=O)N2C)cc1 | – | – | – | 254 | > 1000 | 14 | > 1000 | > 1000 |
| CC(C)NCc1ccc(C[C@@H]2NC(=O)[C@@H](Cc3c[nH]c4ccccc34)NC(=O)[C@@H]3CCC(=O)NCC[C@H](NC(=O)[C@H]([C@@H](C)O)NC2=O)C(=O)N[C@@H]([C@@H](C)O)C(=O)N[C@@H](CO)C(=O)N[C@H](C(=O)O)CSSC[C@H](NC(=O)[C@@H](N)Cc2ccc(O)cc2)C(=O)N[C@@H](CCCCN)C(=O)N[C@@H](Cc2ccccc2)C(=O)N3)cc1 | – | – | – | > 1000 | > 1000 | > 1000 | > 1000 | > 1000 |
| CC(C)NCc1ccc(C[C@@H]2NC(=O)[C@@H](Cc3c[nH]c4ccccc34)NC(=O)[C@@H]3CCC(=O)NCC[C@H](NC(=O)[C@H](Cc4ccccc4)NC(=O)[C@H]([C@@H](C)O)NC2=O)C(=O)N[C@@H](CO)C(=O)N[C@H](C(=O)O)CSSC[C@H](NC(=O)[C@@H](N)Cc2ccc(O)cc2)C(=O)N[C@@H](CCCCN)C(=O)N[C@@H](Cc2ccccc2)C(=O)N3)cc1 | – | – | – | > 1000 | > 1000 | 241 | > 1000 | > 1000 |
